Results: ChEMBL document CHEMBL4725355, “Design, Synthesis, and Preclinical Evaluation of 3-Methyl-6-(5-thiophenyl)-1,3-dihydro-imidazo[4,5-b]pyridin-2-ones as Selective GluN2B Negative Allosteric Modulators for the Treatment of Mood Disorders” (J Med Chem, 2020)

Key:
[1] = Negative allosteric modulation of human GluN1a/GluN2B receptor expressed in CHO cells assessed as inhibition of glutamate and glycine-induced calcium flux preincubated for 5 mins followed by glutamate and glycine addition and measured after 5 mins by calcium 5 dye based FLIPR assay; type: cell-based
Method in brief: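 Tet-On CHO T-Rex cells expressing hGluN1a with GluN2A, 2B, 2C or 2D, plated at 20,000 cells/well and induced 24 h before the assay in the presence of ketamine. Cells loaded 1 h at room temperature with Calcium 5 dye, pH 7.4 HEPES buffer. Compound added 5 min, then glutamate (~EC80) plus 10 µM glycine for 5 min; FLIPR fluorescence normalized to control wells. Three independent runs in duplicate (two for some).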

[2] = Solubility of compound in phosphate buffer at pH 2 measured after 3 days; type: physicochemical; details: time 3 day
Method in brief: (§1)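 Solubility in aqueous buffer at pH 2 and pH 7, and in simulated gastric and intestinal fluids.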

[3] = Solubility of compound in phosphate buffer at pH 7 measured after 3 days; type: physicochemical; details: time 3 day; method in brief: as §1
[4] = Efflux ratio of apparent permeability across basolateral to apical side over apical to basolateral side in MDCK-MDR1 cells at 5 uM measured after 60 mins by LC-MS/MS analysis; type: ADME, cell-based, Canis lupus familiaris; details: dog
Method in brief: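 MDCK-MDR1 cells, passages 6-30, seeded at 3.4×10^5 cells/cm² and cultured 3 days. Test compound at 5 µM final (1% DMSO) in HBSS, pH 7.4, applied to the donor side. A→B and B→A runs at 37 °C for 60 min, in duplicate, quantified by LC/MS/MS. Efflux ratio taken as B-A/A-B; monolayer integrity checked by lucifer yellow.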

[5] = target: Voltage-gated inwardly rectifying potassium channel KCNH2 (Homo sapiens, UniProt Q12809); assay: Inhibition of human ERG expressed in CHO cells measured after 5 mins by Qpatch method; type: cell-based
Sequence of Voltage-gated inwardly rectifying potassium channel KCNH2 (Q12809 whole entry): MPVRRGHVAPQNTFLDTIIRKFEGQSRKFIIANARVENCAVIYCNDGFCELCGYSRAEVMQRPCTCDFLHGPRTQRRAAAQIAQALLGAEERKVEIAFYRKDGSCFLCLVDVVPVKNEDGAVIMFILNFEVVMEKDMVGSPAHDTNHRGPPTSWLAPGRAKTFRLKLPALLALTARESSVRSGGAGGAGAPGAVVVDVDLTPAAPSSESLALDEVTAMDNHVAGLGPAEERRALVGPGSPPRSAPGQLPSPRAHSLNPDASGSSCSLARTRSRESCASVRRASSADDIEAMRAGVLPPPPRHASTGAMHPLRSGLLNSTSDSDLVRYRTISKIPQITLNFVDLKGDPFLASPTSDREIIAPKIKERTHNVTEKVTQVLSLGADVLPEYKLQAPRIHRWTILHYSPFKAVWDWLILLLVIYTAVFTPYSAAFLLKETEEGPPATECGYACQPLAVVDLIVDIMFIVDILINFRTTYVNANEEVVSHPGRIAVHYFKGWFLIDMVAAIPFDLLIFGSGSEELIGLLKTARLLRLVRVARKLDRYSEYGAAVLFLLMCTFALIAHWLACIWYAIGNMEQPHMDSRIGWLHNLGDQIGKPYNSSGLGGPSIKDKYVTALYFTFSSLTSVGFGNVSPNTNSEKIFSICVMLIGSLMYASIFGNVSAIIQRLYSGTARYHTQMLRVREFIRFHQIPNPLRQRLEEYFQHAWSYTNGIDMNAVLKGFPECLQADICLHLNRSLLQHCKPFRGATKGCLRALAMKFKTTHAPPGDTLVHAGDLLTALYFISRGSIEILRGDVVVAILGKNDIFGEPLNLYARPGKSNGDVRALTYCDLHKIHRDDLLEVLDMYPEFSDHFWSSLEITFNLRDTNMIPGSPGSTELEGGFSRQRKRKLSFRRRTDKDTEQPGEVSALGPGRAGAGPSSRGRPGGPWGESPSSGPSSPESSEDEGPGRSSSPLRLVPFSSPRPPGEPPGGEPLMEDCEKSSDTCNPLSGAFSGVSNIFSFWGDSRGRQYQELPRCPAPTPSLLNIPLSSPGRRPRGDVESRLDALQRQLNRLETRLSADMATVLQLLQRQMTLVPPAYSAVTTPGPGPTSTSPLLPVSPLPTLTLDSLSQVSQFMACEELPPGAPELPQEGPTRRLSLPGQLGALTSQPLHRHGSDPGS
Method in brief: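 CHO cells stably expressing hERG, whole-cell QPatch. Vehicle applied 5 min, then 0.3, 3.0, 10 and 30 µM in rising order, each concentration applied twice. Current measured after 5 min as the average of 3 voltage pulses; block taken relative to vehicle pretreatment, mean ± SEM.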

[6] = Displacement of 3-[3H] 1-(azetidin-1-yl)-2-[6-(4-fluoro-3-methyl-phenyl)pyrrolo[3,2-b]pyridin-1-yl]ethanone from GluN1a/GluN2B receptor in rat cortex membranes measured after 2 hrs by liquid scintillation counting method; type: cell membranes
Method in brief: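 Rat adult cortex was homogenized in 50 mM Tris pH 7.4, and membranes were washed by centrifugation. Membranes were incubated with the [3H] pyrrolopyridine tracer and test compound for 2 h at room temperature with shaking. Non-specific binding was defined with 10 µM CP-101,606. Bound tracer was separated by filtration on PEI-soaked GF/B filters and counted by liquid scintillation. Ki was obtained from a competition fit using tracer Kd; three independent runs in duplicate.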

[7] = Metabolic stability in human liver microsomes assessed as extraction ratio at 1 uM after 5 to 60 mins in presence of NADPH by LC-MS/MS analysis; type: ADME, Microsome; details: time 5-60 min, read-out: ERH
Method in brief: (§2)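 Human and rat liver microsomes, run in duplicate; stability reported as microsomal extraction ratio.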

[8] = Metabolic stability in rat liver microsomes assessed as extraction ratio at 1 uM after 5 to 60 mins in presence of NADPH by LC-MS/MS analysis; type: ADME, Microsome; details: time 5-60 min, read-out: ERH; method in brief: as §2
[9] = Clearance in Sprague-Dawley rat at 0.5 mg/kg, iv using 30% SBE-beta-CD formulation by LC-MS/MS analysis; type: ADME, organism-based; details: in vivo
Method in brief: (§3)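 Rat IV/PO PK at 0.5 mg/kg IV and 2.5 mg/kg PO, dosed in 30% SBE-β-CD, n=3.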

[10] = Volume of distribution at steady state in Sprague-Dawley rat at 0.5 mg/kg, iv or 2.5 mg/kg, po using 30% SBE-beta-CD formulation by LC-MS/MS analysis; type: ADME, organism-based; details: in vivo, read-out: Vdss
Method in brief: (§4)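 Rat PK at 0.5 mg/kg i.v. and 2.5 mg/kg p.o., vehicle 30% SBE-β-CD. n=3, values given as mean ± SD.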

[11] = Half life in Sprague-Dawley rat at 0.5 mg/kg, iv or 2.5 mg/kg, po using 30% SBE-beta-CD formulation by LC-MS/MS analysis; type: ADME, organism-based; details: in vivo
Method in brief: (§5)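 Rats dosed 0.5 mg/kg i.v. and 2.5 mg/kg p.o., n=3 ± SD. Default vehicle is 20% HP-β-CD; one PK set used 1:1 PEG400/water and another 30% SBE-β-CD.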

[12] = Cmax in Sprague-Dawley rat at 0.5 mg/kg, iv or 2.5 mg/kg, po using 30% SBE-beta-CD formulation by LC-MS/MS analysis; type: ADME, organism-based; parameters: dose 2.5 mg/kg; details: in vivo; method in brief: as §3
[13] = AUC (infinity) in Sprague-Dawley rat at 0.5 mg/kg, iv or 2.5 mg/kg, po using 30% SBE-beta-CD formulation by LC-MS/MS analysis; type: ADME, organism-based; parameters: dose 2.5 mg/kg; details: in vivo; method in brief: as §3
[14] = Tmax in Sprague-Dawley rat at 0.5 mg/kg, iv or 2.5 mg/kg, po using 30% SBE-beta-CD formulation by LC-MS/MS analysis; type: ADME, organism-based; details: in vivo; method in brief: as §4
[15] = Oral bioavailability in Sprague-Dawley rat at 2.5 mg/kg using 30% SBE-beta-CD formulation by LC-MS/MS analysis; type: ADME, organism-based; details: in vivo; method in brief: as §5
[16] = Ex vivo receptor occupancy at GluN2B in Sprague-Dawley rat assessed as 3-[3H] 1-(azetidin-1-yl)-2-[6-(4-fluoro-3-methyl-phenyl)pyrrolo[3,2-b]pyridin-1-yl]-ethanone labelling at 3 mg/kg, po measured after 0.5 hrs by autoradiography; type: functional
Method in brief: (§6)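 Rats dosed orally at 3 mg/kg in 20% HP-β-CD; brains taken at 0.5, 2 and 6 h. Ex vivo autoradiography of brain slices with the ³H pyrrolo[3,2-b]pyridine GluN2B tracer. Labelling expressed relative to matching brain areas of vehicle-treated animals; n=2, ± SEM.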

[17] = Ex vivo receptor occupancy at GluN2B in Sprague-Dawley rat assessed as 3-[3H] 1-(azetidin-1-yl)-2-[6-(4-fluoro-3-methyl-phenyl)pyrrolo[3,2-b]pyridin-1-yl]-ethanone labelling at 3 mg/kg, po measured after 2 hrs by autoradiography; type: functional; method in brief: as §6
[18] = Ex vivo receptor occupancy at GluN2B in Sprague-Dawley rat assessed as 3-[3H] 1-(azetidin-1-yl)-2-[6-(4-fluoro-3-methyl-phenyl)pyrrolo[3,2-b]pyridin-1-yl]-ethanone labelling at 3 mg/kg, po measured after 6 hrs by autoradiography; type: functional; method in brief: as §6
[19] = Cmax in Sprague-Dawley rat brain at 3 mg/kg, po after 2 hrs by LC-MS/MS analysis; type: ADME, organism-based; parameters: route oral, dose 3 mg/kg, time 2 hrs
Method in brief: (§7)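 Oral dose of 3 mg/kg in 20% HP-β-CD to rats. Brain concentration was measured alongside ex vivo GluN2B occupancy over a 6 h time course (0.5, 2 and 6 h), n=2.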

[20] = Tmax in Sprague-Dawley rat brain at 3 mg/kg, po by LC-MS/MS analysis; type: ADME, organism-based
Method in brief: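 Rats dosed orally at 3 mg/kg in 20% HP-β-CD. Brain concentrations were measured over a 6 h time course (0.5, 2, 6 h) alongside ex vivo GluN2B occupancy, n=2.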

[21] = Solubility of compound in 30% sulfobutylether-beta-cyclodextrin at 0.5 mg/ml; type: physicochemical
Method in brief: (§8)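 Solubility of the compound assessed in dosing excipients, including 30% SBE-β-CD, 50% PEG-400 and 20% HP-β-CD. The aim was a solution usable for rat dosing; the 20% HP-β-CD formulation was checked for a 0.1 mg/mL solution to support a 0.5 mg/kg dose.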

[22] = Clearance in Sprague-Dawley rat at 0.1 mg/kg, iv by LC-MS/MS analysis; type: ADME, organism-based; details: in vivo
Method in brief: (§9)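 Rat PK with IV and PO dosing, n=3. The usual doses were 0.5 mg/kg IV and 2.5 mg/kg PO in 20% HP-β-CD. One compound was instead given at 0.1 mg/kg IV and 0.5 mg/kg PO.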

[23] = Volume of distribution at steady state in Sprague-Dawley rat at 0.1 mg/kg, iv or 0.5 mg/kg, po by LC-MS/MS analysis; type: ADME, organism-based; details: in vivo, read-out: Vdss
Method in brief: (§10)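 Rat PK with doses of 0.1 mg/kg i.v. and 0.5 mg/kg p.o., vehicle 20% HP-β-CD. n=3, values given as mean ± SD.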

[24] = Half life in Sprague-Dawley rat at 0.1 mg/kg, iv or 0.5 mg/kg, po by LC-MS/MS analysis; type: ADME, organism-based; details: in vivo
Method in brief: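 Rat PK with 0.1 mg/kg i.v. and 0.5 mg/kg p.o. doses, n=3 ± SD.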

[25] = Cmax in Sprague-Dawley rat at 0.1 mg/kg, iv or 0.5 mg/kg, po by LC-MS/MS analysis; type: ADME, organism-based; parameters: dose 0.5 mg/kg; details: in vivo; method in brief: as §9
[26] = AUC (infinity) in Sprague-Dawley rat at 0.1 mg/kg, iv or 0.5 mg/kg, po by LC-MS/MS analysis; type: ADME, organism-based; parameters: dose 0.5 mg/kg; details: in vivo; method in brief: as §9
[27] = Tmax in Sprague-Dawley rat at 0.1 mg/kg, iv or 0.5 mg/kg, po by LC-MS/MS analysis; type: ADME, organism-based; details: in vivo; method in brief: as §10
[28] = Oral bioavailability in Sprague-Dawley rat at 0.5 mg/kg by LC-MS/MS analysis; type: ADME, organism-based; details: in vivo
[29] = Solubility of compound in 100% polyethylene glycol 400 at 0.5 mg/ml; type: physicochemical
[30] = Solubility of compound in 20% hydroxypropyl-beta-cyclodextrin at 0.1 mg/ml; type: physicochemical; method in brief: as §8
[31] = Cmax in Sprague-Dawley rat brain at 3 mg/kg, po after 6 hrs by LC-MS/MS analysis; type: ADME, organism-based; parameters: route oral, dose 3 mg/kg, time 6 hrs; method in brief: as §7

Cn1c(=O)n(CC(=O)N2CC(F)C2)c2cc(-c3ccc(C(F)(F)F)s3)cnc21
IC50 [1]: 0.071 µM
solubility at 72 h [2]: < 4 µM
solubility at 72 h [3]: < 4 µM
efflux ratio at 1 h, 5 µM [4]: 3.7
IC50 [5]: > 10 µM
Ki [6]: 0.021 µM
hepatic extraction ratio at 1 µM [7]: < 0.3
hepatic extraction ratio at 1 µM [8]: 0.17
clearance [9]: 20 mL/min/kg
Vd [10]: 0.9 L/kg
half-life [11]: 0.9 h
Cmax [12]: 1000 ng/mL
AUC(0-inf) [13]: 3610 ng·h/mL
Tmax [14]: 1 h
bioavailability [15]: 109%
Occ [16]: 74%
Occ [17]: 71%
Occ [18]: 24%
Cmax [19]: 728 ng/g
Tmax [20]: 2 h

CN(C)C(=O)Cn1c(=O)n(C)c2ncc(-c3ccc(C(F)(F)F)s3)cc21
IC50 [1]: 0.029 µM
solubility at 72 h [2]: < 4 µM
solubility at 72 h [3]: < 4 µM
efflux ratio at 1 h, 5 µM [4]: 1.4
IC50 [5]: > 10 µM
Ki [6]: 0.012 µM
hepatic extraction ratio at 1 µM [7]: < 0.3
hepatic extraction ratio at 1 µM [8]: < 0.17
solubility [21]: Insoluble
clearance [22]: 14 mL/min/kg
Vd [23]: 1.2 L/kg
half-life [24]: 1.3 h
Cmax [25]: 188 ng/mL
AUC(0-inf) [26]: 912 ng·h/mL
Tmax [27]: 1 h
bioavailability [28]: 121%
solubility [29]: Insoluble
solubility [30]: Soluble
Occ [16]: 79%
Occ [17]: 80%
Occ [18]: 77%
Cmax [19]: 1260 ng/g
Tmax [20]: 2 h
Cmax [31]: 598 ng/g
